A selection: hits, their analogues and other compounds. The true share with any hit is near 2.4%.
MT1-MMP act inh: MT1-MMP (human) activation inhibition. P50281. HT1080 RFP-PRO-GFP cells, GFP/RFP ratio fluorescence, overnight; percent of plate control window, DMSO zero. GFP/RFP ratio change, % at 20 µM. 360,000 compounds, 0.061% hits;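 active = GFP/RFP ratio change of at least 30% with cell ATP level not reduced by more than half and red fluorescence within 50% of control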
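Assay system: HT1080 RFP-PRO-GFP cells | Dosing: 20 µM single dose, 1% DMSO | Incubation: Cells overnight before dosing, compound overnight, 37 °C, 5% CO2 | Evaluation: GFP/RFP fluorescence ratio | Control set: DMSO-only wells and HT1080 RFP-L50D-GFP cell wells as references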
SENP1 inh: blocks the human SENP1 SUMO protease catalytic domain; Q9P0U3; recombinant SENP1 catalytic domain, CyPet-SUMO1-YPet FRET cleavage; inhibition, % at 10 µM; 360,000 compounds, 0.21% hits;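 active = inhibition at least 30% at 10 µM, raw YFP signal under a set limit, fluorescence ratio 0.5 to 1.5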;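 note: 0% = enzyme with DMSO and 100% = no enzyme wells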
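Material – human SENP1 catalytic domain · Input – SENP1 enzyme, 20 pM final · Compound dosing – single concentration of 10 µM compound, 0.5% DMSO final · Timing – enzyme reaction for 50 min at room temperature, dark · Measured by – FRET fluorescence in CFP and YFP emission channels · Control set – no-enzyme wells low, DMSO-plus-enzyme wells high control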
Myeloid diff MLP: compounds promoting myeloid differentiation; ER-HoxA9 myeloid progenitors, lysozyme-GFP differentiation, flow cytometry; calls only at 10 µM; 360,000 compounds, 1% hits;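 active = normalized GFP-positive differentiation at or above the plate's own cutoff, the solvent-only control mean plus 3 SD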;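 note: cells exposed to compound for four days before flow analysis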
NRP1-CendR mod: NRP-1/CendR interaction modulation | O14786 | FAM-RPARPAR peptide binding to NRP-1, fluorescence polarization | inhibition, % at 25 µM | 360,000 compounds, 0.85% hits | AID 602438;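 active = inhibition or corrected inhibition above about 18%, plus a signal ratio from 0.5 to 1.5, limit read from the data, passing the limit was not always enough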
Target sequence (O14786 whole entry, looked up): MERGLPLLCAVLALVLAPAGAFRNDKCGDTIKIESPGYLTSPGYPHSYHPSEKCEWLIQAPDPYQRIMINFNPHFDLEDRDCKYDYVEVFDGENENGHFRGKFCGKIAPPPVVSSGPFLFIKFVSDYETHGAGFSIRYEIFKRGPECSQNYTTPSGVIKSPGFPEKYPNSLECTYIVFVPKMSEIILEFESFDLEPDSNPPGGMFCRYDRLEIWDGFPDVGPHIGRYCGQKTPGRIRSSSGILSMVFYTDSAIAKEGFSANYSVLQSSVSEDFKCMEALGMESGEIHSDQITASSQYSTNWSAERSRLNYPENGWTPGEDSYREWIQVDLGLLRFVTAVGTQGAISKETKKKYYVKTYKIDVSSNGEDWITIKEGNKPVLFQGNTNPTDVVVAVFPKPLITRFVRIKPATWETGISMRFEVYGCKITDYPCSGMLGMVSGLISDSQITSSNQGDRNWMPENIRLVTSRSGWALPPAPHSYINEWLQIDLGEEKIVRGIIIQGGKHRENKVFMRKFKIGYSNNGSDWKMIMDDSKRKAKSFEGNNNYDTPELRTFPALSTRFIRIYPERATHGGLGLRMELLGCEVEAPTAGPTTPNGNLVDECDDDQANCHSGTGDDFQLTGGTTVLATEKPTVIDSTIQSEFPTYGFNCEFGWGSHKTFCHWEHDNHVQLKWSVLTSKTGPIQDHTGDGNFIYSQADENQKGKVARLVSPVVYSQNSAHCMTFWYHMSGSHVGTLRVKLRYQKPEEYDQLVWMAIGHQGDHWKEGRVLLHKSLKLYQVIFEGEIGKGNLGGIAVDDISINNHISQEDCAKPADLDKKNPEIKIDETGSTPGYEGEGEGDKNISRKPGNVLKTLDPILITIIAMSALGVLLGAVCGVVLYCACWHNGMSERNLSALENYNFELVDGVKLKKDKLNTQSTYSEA
beta cell repl: induces beta-cell replication in MIN6 cells; MIN6 cells proliferation, ATPlite luminescence, 48 h; cells starved in 0.2% serum; 100% = growth in 10% serum; proliferation, % at 10 µM; 330,000 compounds, 0.29% hits; AID 2380;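 active = compounds whose signal lies at least 3.5 SD above the mean of all wells on their plate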;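 note: 0% = DMSO-treated cells in low-serum medium and 100% = 10% serum control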
DAGLB inhibitor: diacylglycerol lipase beta (human) inhibition. AID 504411. HEK293T DAGLB membrane lysate, EnzChek fluorogenic substrate. inhibition, % at 5.17 µM. 340,000 compounds, 0.059% hits; in the data active = inhibition above about 34%;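 note: 0% = enzyme with vehicle and 100% = wells lacking enzyme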
Myeloid diff: myeloid differentiation induction; shares compounds with Myeloid diff MLP; ER-HoxA9 myeloid progenitors, GFP/Mac1 double-positive flow; calls only; 2,300 compounds, 2% hits; AID 651706;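 active = share of green or green-and-red cells above 9 and 9% in run 1 or 4 and 3% in run 2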
GFP autofluor: counter-screen for myeloid differentiation promoters: compound fluorescence. shares compounds with Myeloid diff MLP. 2,300 compounds, 7.4% hits. fluorescence response, % (concentration not given with the values). ER-HoxA9 myeloid progenitors, no estrogen, GFP autofluorescence flow cytometry; vehicle wells 0%, positive control 100%;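 active = over 5% cells positive for green fluorescent reporter, or over 2% positive for both it and APC stain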;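 note: range taken on the double positive population between DMSO and positive control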
Starred values were filed as active, the others as inactive; i = inactive; . = no result shown; + = active, no number.

SMILES	MT1-MMP act inh	SENP1 inh	Myeloid diff MLP	NRP1-CendR mod	beta cell repl	DAGLB inhibitor	Myeloid diff	GFP autofluor
CCCCCNC(=O)C(c1ccc(C#N)cc1)n1c(=O)c(-c2ccco2)nc2ccccc21 (stereo unspecified)	-3	-29	i	-40	.	.	i	1
C[C@H](CO)N1C[C@H](C)[C@@H](CN(C)C(=O)Oc2ccccc2)OCc2cn(nn2)CCCC1=O	4	1	i	-5	.	-2	i	0
Cc1cccc(N=Nc2c(O)[nH]c3ccc(Br)cc23)c1	-7	-7	i	-30	-4	1	.	.
C/C(=N\OCC(=O)N/N=C/c1ccccc1O)c1cccs1	2	-8	i	1	-5	-2	.	.
O=C(CCCC(=O)Nc1cccc(Br)c1)N/N=C/c1cc([N+](=O)[O-])ccc1O	-6	6	i	-17	-6	11	.	.
Oc1ccccc1N=Cc1c(O)ccc2oc3c(c12)CCCC3	-24	23	i	-118	-7	1	i	3
CCCCCC(=O)N1C[C@@H](O)[C@H](n2cc(-c3ccc(F)cc3)nn2)C[C@@H]1c1ccc(OC)cc1	4	0	i	-11	.	-6	i	1
COc1cccc(NC(=O)[C@H](NC(=O)[C@@H]2Cc3ccccc3CN2)c2ccccc2)c1	-1	-4	i	-9	0	-1	.	.
COc1ccccc1-n1cnc2cc(NC(=O)c3ccco3)ccc21	5	1	+	-8	1	0	i	0
CN(Cc1ccccc1)C(=O)c1[nH]cnc1C(=O)NCCCCCNC(=O)OC(C)(C)C	6	-6	+	-1	-6	-2	i	1
N#Cc1ccc(-c2ccc(F)cc2)nc1SCC(=O)Nc1sc2c(c1C#N)CCC2	-101	-24	i	-20	-4	-7	i	0
COc1ccc(Nc2nnc(SCc3cn4c(C)cccc4n3)s2)cc1	0	2	+	0	0	3	i	0
CC(=O)Nc1ccc(C(=O)OCC(=O)NCc2ccc3c(c2)OCO3)cc1	-4	2	i	9	-3	2	.	.
Cc1nc2ccc(S(=O)(=O)NCC(=O)N3CCC(C)CC3)cc2s1	4	0	i	17	-1	6	i	0
CCOC(=O)c1[nH]c2ccc(Br)cc2c1NC(=O)CCN1CCCC(C)(C)C1	-11	0	+	29*	-5	-1	i	0
COc1ccc(-c2cc(NC=O)c3ncc(-c4cccc(C(F)(F)F)c4)n3c2)c(OC)c1	-9	-12	+	-17	.	.	i	0
COc1ccc(N(CC(=O)NC2CCCC2)C(=O)Cn2nnc(-c3ccc(C)cc3)n2)cc1OC	-6	1	i	5	1	-1	i	1
CCc1nc2ccccc2c(C(=O)NCc2ccccc2)c1C	0	0	i	10	0	0	i	0
CC1Cc2c([nH]c(=O)n(-c3ccccc3)c2=O)O1 (stereo unspecified)	4	-1	i	-4	.	3	i	0
COc1cccc(NC(=O)CCC2CCN(Cc3nccs3)CC2)c1	-2	0	i	10	1	-3	.	.
O=C(O)c1cc2c(cn1)[nH]c1ccccc12	-3	-28	i	-17	1	0	.	.
O=C(NC(=S)Nc1ccc(Cc2ccncc2)cc1)c1ccccc1	-1	2	+	-6	-3	-2	i	5.4*
O=C1N[C@@H](Cc2ccccc2)COC(=O)[C@@H](Cc2ccc(F)cc2)CC/C=C/C[C@@H]1CC(=O)N(CCO)Cc1ccccc1	.	0	+	0	-6	-6	i	0
COc1ccc(CSc2nc(CSC)cc(N3CCOCC3)n2)cc1	1	0	+	-24	-1	0	i	0
CC(C)(C)c1ccc(C(=O)NNC(=O)CCC(=O)Nc2ccccc2)cc1	-4	-1	+	13	-4	0	i	0
SMILES	MT1-MMP act inh	SENP1 inh	Myeloid diff MLP	NRP1-CendR mod	beta cell repl	DAGLB inhibitor	Myeloid diff	GFP autofluor
O=C1N[C@H](Cc2ccccc2)COC(=O)[C@@H](Cc2ccc(F)cc2)CC/C=C/C[C@H]1CC(=O)N(CCO)Cc1ccccc1	-15	3	i	4	-6	-2	.	.
Cc1[nH]c2ccccc2c1/C=N/NC(=O)c1cccc([N+](=O)[O-])c1	0	5	i	-4	-1	.	.	.
C=CCN(C(=O)c1csnn1)C(C(=O)NCc1ccccc1)c1ccccc1F (stereo unspecified)	-3	0	i	7	1	-1	.	.
Cc1cc2c(=O)n(C)c(SCC(=O)Nc3cccc(F)c3)nc2s1	2	2	.	-5	-2	-2	.	.
Cc1onc(-c2c(Cl)cccc2Cl)c1C(=O)NCc1ccc(S(N)(=O)=O)cc1	-1	0	i	2	-1	0	i	0
COc1cc2c(cc1OC)/C(=C/c1ccc(Cl)cc1)C(=O)OC2	-3	-1	i	2	0	-2	.	.
CCc1ccc(C(=O)C(C)OC(=O)Cc2n[nH]c(=O)c3ccccc23)cc1 (stereo unspecified)	2	1	+	1	-7	2	i	0
Cc1ccc2cc(C#N)c(N3CCCN(C(=O)C4CCCO4)CC3)nc2c1C (stereo unspecified)	-20	-37	i	-54	-5	-2	i	1
COc1ccccc1C(=O)NCCC(=O)N1CCCC(C(F)(F)F)C1 (stereo unspecified)	1	-1	i	-4	-3	1	.	.
COc1ccccc1CNC(=O)c1nn(C)c2c1CS(=O)(=O)c1ccccc1-2	4	2	i	2	-1	-1	.	.
CC(C)(C)NNC(=S)Nc1ccc(S(=O)(=O)N2CCOCC2)cc1	0	1	i	7	0	-3	i	0
CCOc1ccccc1-n1c(SCC(=O)N(C(C)C)C(C)C)nnc1-c1cccnc1	-6	-2	i	-2	2	-1	i	0
CCC(C)CN1C(=O)CN(S(C)(=O)=O)CC1(C)C(=O)NC(C)C (stereo unspecified)	12	3	i	-2	.	.	.	.
COc1ccccc1N1CCN(C(c2ccc(N(C)C)cc2)c2nnnn2CCc2ccccc2)CC1 (stereo unspecified)	2	-1	+	-9	-4	-1	i	8.2*
